From ChEMBL document CHEMBL1158507, “Development of substituted 6-[4-fluoro-3-(piperazin-1-ylcarbonyl)benzyl]-4,5-dimethylpyridazin-3(2H)-ones as potent poly(ADP-ribose) polymerase-1 (PARP-1) inhibitors active in BRCA deficient cells” (Bioorg Med Chem Lett, 2010)
pIC50: −log10 of the molar value. Calls of active or inactive are those of the source. No cut-off for these calls is given here.

Tests used:
HeLa [1] = experiment: Antiproliferative activity against BRCA1 expressing human HeLa cells; assay type: functional
How it was run: (§1)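 Antiproliferation in HeLa cells, BRCA1-deficient and BRCA wild-type lines. Read-out is CC50 in nM. Values are means of at least two experiments.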

[2] = biological target: Poly [ADP-ribose] polymerase 1 (Homo sapiens, UniProt P09874)
Poly [ADP-ribose] polymerase 1, sequence (P09874 whole entry): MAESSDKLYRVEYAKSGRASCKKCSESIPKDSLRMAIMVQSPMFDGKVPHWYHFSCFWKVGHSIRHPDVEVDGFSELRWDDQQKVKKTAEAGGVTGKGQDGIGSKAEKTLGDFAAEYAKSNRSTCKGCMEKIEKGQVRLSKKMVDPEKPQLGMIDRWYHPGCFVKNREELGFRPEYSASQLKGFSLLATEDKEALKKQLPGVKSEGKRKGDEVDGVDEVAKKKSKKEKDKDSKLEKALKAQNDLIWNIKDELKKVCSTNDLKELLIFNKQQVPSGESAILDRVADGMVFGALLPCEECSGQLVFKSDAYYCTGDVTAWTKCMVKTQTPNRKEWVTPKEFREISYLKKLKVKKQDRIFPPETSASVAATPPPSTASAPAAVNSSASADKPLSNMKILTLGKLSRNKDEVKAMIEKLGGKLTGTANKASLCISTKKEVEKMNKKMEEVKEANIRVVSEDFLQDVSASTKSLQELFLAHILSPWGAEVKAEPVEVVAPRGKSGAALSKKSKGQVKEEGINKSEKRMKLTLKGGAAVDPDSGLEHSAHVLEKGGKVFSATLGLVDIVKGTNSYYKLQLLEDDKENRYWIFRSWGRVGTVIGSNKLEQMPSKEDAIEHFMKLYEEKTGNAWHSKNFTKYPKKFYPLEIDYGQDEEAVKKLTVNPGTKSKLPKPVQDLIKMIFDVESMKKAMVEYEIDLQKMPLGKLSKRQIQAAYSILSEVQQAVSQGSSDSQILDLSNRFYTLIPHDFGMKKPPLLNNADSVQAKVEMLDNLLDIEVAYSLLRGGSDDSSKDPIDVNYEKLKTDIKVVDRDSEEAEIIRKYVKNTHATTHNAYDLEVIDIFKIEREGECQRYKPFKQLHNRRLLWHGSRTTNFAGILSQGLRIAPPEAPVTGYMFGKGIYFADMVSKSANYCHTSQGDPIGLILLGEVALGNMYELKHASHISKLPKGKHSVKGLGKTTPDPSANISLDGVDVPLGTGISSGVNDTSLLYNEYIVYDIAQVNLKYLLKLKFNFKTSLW

HeLa [3] = experiment: Antiproliferative activity against BRCA1 deficient human HeLa cells; assay type: functional; how it was run: as §1
HeLa [4] = experiment: Antiproliferative activity against BRCA1 deficient human HeLa cells at 5 uM; assay type: functional, cell-based
CYP3A4 = CYP3A4 (Homo sapiens, UniProt P08684); experiment: Inhibition of CYP3A4 at 10 uM; assay type: ADME
CYP3A4, sequence (P08684 whole entry): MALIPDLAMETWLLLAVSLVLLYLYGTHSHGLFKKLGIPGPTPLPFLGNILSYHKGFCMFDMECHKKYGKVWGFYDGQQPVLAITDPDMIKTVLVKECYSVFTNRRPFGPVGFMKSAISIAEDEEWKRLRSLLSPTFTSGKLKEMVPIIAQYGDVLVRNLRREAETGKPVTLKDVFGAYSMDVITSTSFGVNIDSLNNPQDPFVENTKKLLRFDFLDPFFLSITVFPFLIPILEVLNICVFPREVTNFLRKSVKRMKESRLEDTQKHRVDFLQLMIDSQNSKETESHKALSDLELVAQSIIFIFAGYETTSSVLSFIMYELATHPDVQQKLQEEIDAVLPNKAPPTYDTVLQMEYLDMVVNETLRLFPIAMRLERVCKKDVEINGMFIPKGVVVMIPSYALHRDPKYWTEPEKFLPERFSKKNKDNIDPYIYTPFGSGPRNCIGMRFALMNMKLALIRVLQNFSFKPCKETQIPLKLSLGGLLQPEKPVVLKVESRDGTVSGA

[5] = Intrinsic clearance in human liver microsomes; assay type: ADME, Microsome
[6] = Clearance in rat; assay type: ADME, organism-based; settings: in vivo
[7] = Intrinsic clearance in rat liver microsomes; assay type: ADME, Microsome
HeLa [8] = experiment: Selectivity for BRCA1 deficient human HeLa cells over BRCA1 expressing HeLa cells; assay type: functional
[9] = Drug excretion in iv dosed rat urine after 72 hrs; assay type: ADME, organism-based; settings: read-out: Activity
[10] = Drug excretion in iv dosed rat bile after 72 hrs; assay type: ADME, organism-based; settings: read-out: Activity
[11] = Oral bioavailability in rat; assay type: ADME, organism-based; settings: in vivo
[12] = Induction of CYP450 at 10 uM relative to refampicin; assay type: ADME
[13] = biological target: Voltage-gated inwardly rectifying potassium channel KCNH2 (Homo sapiens, UniProt Q12809); experiment: Inhibition of human ERG
Voltage-gated inwardly rectifying potassium channel KCNH2, sequence (Q12809 whole entry): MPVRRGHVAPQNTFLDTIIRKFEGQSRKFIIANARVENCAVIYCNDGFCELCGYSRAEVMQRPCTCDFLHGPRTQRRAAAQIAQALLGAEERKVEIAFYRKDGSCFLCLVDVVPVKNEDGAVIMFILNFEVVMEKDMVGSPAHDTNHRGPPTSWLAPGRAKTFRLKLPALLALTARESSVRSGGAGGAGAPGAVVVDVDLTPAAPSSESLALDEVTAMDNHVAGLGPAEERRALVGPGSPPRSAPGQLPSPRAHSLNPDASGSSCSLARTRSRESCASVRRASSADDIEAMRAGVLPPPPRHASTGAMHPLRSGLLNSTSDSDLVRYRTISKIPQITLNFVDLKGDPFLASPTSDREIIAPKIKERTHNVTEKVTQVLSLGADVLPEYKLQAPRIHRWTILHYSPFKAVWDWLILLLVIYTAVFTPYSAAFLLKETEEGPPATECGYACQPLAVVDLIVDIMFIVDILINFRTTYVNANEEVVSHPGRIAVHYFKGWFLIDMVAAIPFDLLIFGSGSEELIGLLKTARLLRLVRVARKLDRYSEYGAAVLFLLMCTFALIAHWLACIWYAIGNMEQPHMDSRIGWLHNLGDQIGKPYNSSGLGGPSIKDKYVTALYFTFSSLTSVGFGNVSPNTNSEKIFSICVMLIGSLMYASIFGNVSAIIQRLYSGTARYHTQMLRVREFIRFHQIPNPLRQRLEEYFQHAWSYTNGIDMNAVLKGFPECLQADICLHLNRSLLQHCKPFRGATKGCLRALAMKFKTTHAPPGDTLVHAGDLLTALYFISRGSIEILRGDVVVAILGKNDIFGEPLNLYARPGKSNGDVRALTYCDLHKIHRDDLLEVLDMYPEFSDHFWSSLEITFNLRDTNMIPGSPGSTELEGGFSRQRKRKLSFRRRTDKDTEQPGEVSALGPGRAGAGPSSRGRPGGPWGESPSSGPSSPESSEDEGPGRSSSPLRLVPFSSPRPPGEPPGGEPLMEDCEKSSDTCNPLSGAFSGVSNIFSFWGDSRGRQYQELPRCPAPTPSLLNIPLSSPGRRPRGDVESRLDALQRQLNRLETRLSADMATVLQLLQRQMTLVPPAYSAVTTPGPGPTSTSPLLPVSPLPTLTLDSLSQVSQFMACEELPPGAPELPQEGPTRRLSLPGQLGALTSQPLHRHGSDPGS

[14] = Volume of distribution at steady state in rat; assay type: ADME, organism-based; settings: in vivo, read-out: Vdss
[15] = Drug excretion in iv dosed rat urine after 24 hrs; assay type: ADME, organism-based; settings: read-out: Activity
[16] = Half life in rat; assay type: ADME, organism-based; settings: in vivo
CYP2D6 = CYP2D6 (Homo sapiens, UniProt P10635); experiment: Inhibition of CYP2D6 at 10 uM; assay type: ADME
CYP2D6, sequence (P10635 whole entry): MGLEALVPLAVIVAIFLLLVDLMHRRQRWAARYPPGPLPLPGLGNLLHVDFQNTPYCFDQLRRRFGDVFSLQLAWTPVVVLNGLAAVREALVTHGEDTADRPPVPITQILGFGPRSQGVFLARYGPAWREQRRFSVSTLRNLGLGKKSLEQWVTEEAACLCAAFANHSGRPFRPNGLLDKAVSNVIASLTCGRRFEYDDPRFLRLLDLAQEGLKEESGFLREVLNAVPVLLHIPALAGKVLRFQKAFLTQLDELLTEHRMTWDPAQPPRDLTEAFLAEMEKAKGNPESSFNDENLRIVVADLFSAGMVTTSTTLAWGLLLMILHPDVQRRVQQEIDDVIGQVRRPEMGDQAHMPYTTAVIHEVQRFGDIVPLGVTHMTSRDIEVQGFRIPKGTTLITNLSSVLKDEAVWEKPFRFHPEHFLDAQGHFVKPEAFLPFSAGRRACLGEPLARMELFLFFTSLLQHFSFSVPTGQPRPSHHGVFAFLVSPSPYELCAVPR

SMILES | CC50 (HeLa [1]) [µM] | pIC50 [2] | CC50 (HeLa [3]) [nM] | also measured
Cc1c(Cc2ccc(F)c(C(=O)N3CCN(C(=O)C4(NCC5CC5)CCCC4)CC3)c2)n[nH]c(=O)c1C | 2.1 | 8.62 | 71 | 
Cc1c(Cc2ccc(F)c(C(=O)N3CCN(C(=O)C4CCNC4)CC3)c2)n[nH]c(=O)c1C (stereo not given) | > 5 | 8.41 | > 5000 | Activity (HeLa [4]): inactive
Cc1c(Cc2ccc(F)c(C(=O)N3CCN(C(=O)C4(Cc5ccc(F)cc5)CCCN4)CC3)c2)n[nH]c(=O)c1C (stereo not given) | 2.7 | 8.44 | 9.1 | inhibition at 10 µM (CYP3A4): 73%
Cc1c(Cc2ccc(F)c(C(=O)N3CCN(C(=O)C4(C)CCCN4)CC3)c2)n[nH]c(=O)c1C (stereo not given) | > 5 | 8.55 | 90 | microsomal CLint [5]: < 1 µL/min/mg; clearance [6]: 38 mL/min/kg; microsomal CLint [7]: < 1 µL/min/mg; Ratio (HeLa [8]): 30; dose excreted at 72 h [9]: 82%; dose excreted at 72 h [10]: 3%; bioavailability [11]: < 3%
C=CCC1(C(=O)N2CCN(C(=O)c3cc(Cc4n[nH]c(=O)c(C)c4C)ccc3F)CC2)CCCN1 (stereo not given) | 19 | 8.74 | 31 | 
CNC(C)(C)C(=O)N1CCN(C(=O)c2cc(Cc3n[nH]c(=O)c(C)c3C)ccc2F)CC1 | > 5 | 8.43 | 280 | microsomal CLint [5]: 10 µL/min/mg; clearance [6]: 64 mL/min/kg; microsomal CLint [7]: 7 µL/min/mg
Cc1c(Cc2ccc(F)c(C(=O)N3CCN(C(=O)C4(N(C)C)CC4)CC3)c2)n[nH]c(=O)c1C | 7.7 | 8.24 | 350 | 
Cc1c(Cc2ccc(F)c(C(=O)N3CCN(C(=O)C4(NCC5CC5)CCC4)CC3)c2)n[nH]c(=O)c1C | 0.45 | 8.49 | 24 | 
CNC1(C(=O)N2CCN(C(=O)c3cc(Cc4n[nH]c(=O)c(C)c4C)ccc3F)CC2)CC1 | > 5 |  | 240 | 
Cc1c(Cc2ccc(F)c(C(=O)N3CCN(C(=O)C4(C)CCCCN4)CC3)c2)n[nH]c(=O)c1C (stereo not given) | > 20 | 7.92 | 2000 | 
Cc1c(Cc2ccc(F)c(C(=O)N3CCN(C(=O)[C@@]4(Cc5ccc(F)cc5)CCCN4)CC3)c2)n[nH]c(=O)c1C | 15 | 8.38 | 290 | 
CNC(C)(C)C(=O)N1CCN(C(=O)c2cc(Cc3c[nH]c(=O)c4cc(Cl)c(Cl)n34)ccc2F)CC1 | > 5 | 8.70 | 53 | inhibition at 10 µM (CYP3A4): 25%; Activity [12]: 14%; clearance [6]: > 200 mL/min/kg; microsomal CLint [7]: 122 µL/min/mg; Ratio (HeLa [8]): >100; pIC50 [13]: 4.96
Cc1c(Cc2ccc(F)c(C(=O)N3CCC4(CCNC4)CC3)c2)n[nH]c(=O)c1C | > 5 | 8.33 | > 5000 | 
CCC1(C(=O)N2CCN(C(=O)c3cc(Cc4n[nH]c(=O)c(C)c4C)ccc3F)CC2)CCCN1 (stereo not given) | 16 | 8.42 | 24 | microsomal CLint [5]: 13 µL/min/mg; microsomal CLint [7]: 6 µL/min/mg; bioavailability [11]: < 3%
Cc1c(Cc2ccc(F)c(C(=O)N3CCN(C(=O)[C@]4(C)CCCN4)CC3)c2)n[nH]c(=O)c1C | > 40 | 8.42 | 780 | 
Cc1c(Cc2ccc(F)c(C(=O)N3CCN(C(=O)C4(Cc5ccccc5)CCCN4)CC3)c2)n[nH]c(=O)c1C (stereo not given) | > 5 | 8.48 | 53 | 
Cc1c(Cc2ccc(F)c(C(=O)N3CCC4(CCN4)CC3)c2)n[nH]c(=O)c1C | > 5 | 8.34 | > 5000 | 

SMILES | CC50 (HeLa [1]) [µM] | pIC50 [2] | CC50 (HeLa [3]) [nM] | also measured
Cc1c(Cc2ccc(F)c(C(=O)N3CCN(C(=O)C4(N5CCCC5)CCCC4)CC3)c2)n[nH]c(=O)c1C | 1.5 | 8.57 | 89 | 
Cc1c(Cc2ccc(F)c(C(=O)N3CCN(C(=O)C(C)(C)N(C)C)CC3)c2)n[nH]c(=O)c1C | > 2.5 | 8.74 | 360 | 
Cc1c(Cc2ccc(F)c(C(=O)N3CCC4(CCCN4)CC3)c2)n[nH]c(=O)c1C | > 5 | 8.59 | 49 | Vd [14]: 6.7 L/kg; microsomal CLint [5]: < 1 µL/min/mg; clearance [6]: 57 mL/min/kg; microsomal CLint [7]: < 1 µL/min/mg; dose excreted at 24 h [15]: 37%; half-life [16]: 222 min
Cc1c(Cc2ccc(F)c(C(=O)N3CCN(C(=O)C4(C)CCCO4)CC3)c2)n[nH]c(=O)c1C (stereo not given) | 11 | 8.55 | 380 | 
CNC1(C(=O)N2CCN(C(=O)c3cc(Cc4n[nH]c(=O)c(C)c4C)ccc3F)CC2)CCCC1 | > 5 | 8.57 | 81 | 
Cc1c(Cc2ccc(F)c(C(=O)N3CCN(C(=O)C4(Nc5ccccc5)CCCC4)CC3)c2)n[nH]c(=O)c1C | 0.87 | 8.41 | 130 | 
CCN1CCCC12CCN(C(=O)c1cc(Cc3n[nH]c(=O)c(C)c3C)ccc1F)CC2 | > 5 | 8.01 | 170 | 
Cc1c(Cc2ccc(F)c(C(=O)N3CCN(C(=O)[C@@H]4CCCN4)CC3)c2)n[nH]c(=O)c1C | > 10 | 8.51 | 3000 | 
CCNC1(C(=O)N2CCN(C(=O)c3cc(Cc4n[nH]c(=O)c(C)c4C)ccc3F)CC2)CCCC1 | 4 | 8.51 | 91 | 
Cc1c(Cc2ccc(F)c(C(=O)N3CCC4(CCCN4C)CC3)c2)n[nH]c(=O)c1C | > 5 | 8.35 | 100 | 
Cc1c(Cc2ccc(F)c(C(=O)N3CCN(C(=O)[C@H]4CCCN4)CC3)c2)n[nH]c(=O)c1C | > 10 | 8.57 | 220 | 
Cc1c(Cc2ccc(F)c(C(=O)N3CCN(C(=O)[C@@]4(C)CCCN4)CC3)c2)n[nH]c(=O)c1C | > 5 | 8.89 | 45 | Ratio (HeLa [8]): 100
Cc1c(Cc2ccc(F)c(C(=O)N3CCN(C(=O)[C@@]4(C)CCN4)CC3)c2)n[nH]c(=O)c1C | > 40 | 8.51 | 78 | microsomal CLint [5]: 3 µL/min/mg; microsomal CLint [7]: < 1 µL/min/mg; dose excreted at 24 h [15]: 11%; bioavailability [11]: < 3%
Cc1c(Cc2ccc(F)c(C(=O)N3CCN(C(=O)C4(NCC5CC5)CCCCC4)CC3)c2)n[nH]c(=O)c1C | 1.9 | 8.46 | 170 | 
Cc1c(Cc2ccc(F)c(C(=O)N3CCN(C(=O)[C@]4(Cc5ccc(F)cc5)CCCN4)CC3)c2)n[nH]c(=O)c1C | 3.3 | 8.60 | 15 | 
O=C(c1cc(Cc2c[nH]c(=O)c3cc(Cl)c(Cl)n23)ccc1F)N1CCC2(CCCN2)CC1 | > 5 | 8.60 | 48 | inhibition at 10 µM (CYP2D6): 35%; clearance [6]: 130 mL/min/kg; microsomal CLint [7]: 65 µL/min/mg; Ratio (HeLa [8]): >100; pIC50 [13]: 4.92
